Data as given in ChEMBL document CHEMBL1126014, “New conformationally restricted 99mTc N2S2 complexes as myocardial perfusion imaging agents” (J Med Chem, 1992).

Legend:
[1] = Partition coefficient in buffer containing 0.1 M NaCl; type: ADME; settings: octanol/water
Outline: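 Octanol/buffer partition: the 99mTc complex was shaken with 3 g 1-octanol plus 3 g 50 mM phosphate pH 7.4 containing 0.1 M NaCl. Vortexing was 3 × 1 min at room temperature, followed by 5 min centrifugation. Weighed samples from both layers were gamma-counted. Ratio = octanol counts/g over aqueous counts/g.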

Rattus norvegicus [2] = test: Biodistribution of the radiolabeled compound (2-5 uCi) in rat heart 65 mins after i.v. administration; type: ADME, organism-based; settings: in vivo, iv
Outline: (§1)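 Rats given the 99mTc complex iv. At set times, blood was drawn by cardiac puncture and the animals were killed at once by cardiectomy. Organs were excised, weighed and gamma-counted. Percent dose per organ was found by comparing tissue radioactivity with suitable dilutions of the injected dose.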

Rattus norvegicus [3] = test: Biodistribution of the radiolabeled compound (2-5 uCi) in rat spleen 65 mins after i.v. administration; type: ADME, organism-based; settings: in vivo, iv; outline: as §1
Rattus norvegicus [4] = test: Biodistribution of the radiolabeled compound (2-5 uCi) in rat liver 65 mins after i.v. administration; type: ADME, organism-based; settings: in vivo, iv; outline: as §1
Rattus norvegicus [5] = test: Biodistribution of the radiolabeled compound (2-5 uCi) in rat brain 15 mins after i.v. administration; type: ADME, organism-based; settings: in vivo, iv, 0.25 h; outline: as §1
Rattus norvegicus [6] = test: Biodistribution of the radiolabeled compound (2-5 uCi) in rat spleen 15 mins after i.v. administration; type: ADME, organism-based; settings: in vivo, iv, 0.25 h; outline: as §1
Rattus norvegicus [7] = test: Biodistribution of the radiolabeled compound (2-5 uCi) in rat muscle 2 mins after i.v. administration; type: ADME, organism-based, Muscle tissue; settings: in vivo, iv; outline: as §1
Rattus norvegicus [8] = test: Biodistribution of the radiolabeled compound (2-5 uCi) in rat liver 2 mins after i.v. administration; type: ADME, organism-based; settings: in vivo, iv; outline: as §1
Rattus norvegicus [9] = test: Biodistribution of the radiolabeled compound (2-5 uCi) in rat kidney 15 mins after i.v. administration; type: ADME, organism-based; settings: in vivo, iv, 0.25 h; outline: as §1
Rattus norvegicus [10] = test: Biodistribution of the radiolabeled compound (2-5 uCi) in rat liver 15 mins after i.v. administration; type: ADME, organism-based; settings: in vivo, iv, 0.25 h; outline: as §1
Rattus norvegicus [11] = test: Biodistribution of the radiolabeled compound (2-5 uCi) in rat skin 65 mins after i.v. administration; type: ADME, organism-based, Zone of skin; settings: in vivo, iv; outline: as §1
Rattus norvegicus [12] = test: Biodistribution of the radiolabeled compound (2-5 uCi) in rat lung 15 mins after i.v. administration; type: ADME, organism-based; settings: in vivo, iv, 0.25 h; outline: as §1
Rattus norvegicus [13] = test: Biodistribution of the radiolabeled compound (2-5 uCi) in rat heart 2 mins after i.v. administration; type: ADME, organism-based; settings: in vivo, iv; outline: as §1
Rattus norvegicus [14] = test: Biodistribution of the radiolabeled compound (2-5 uCi) in rat muscle 65 mins after i.v. administration; type: ADME, organism-based, Muscle tissue; settings: in vivo, iv; outline: as §1
Rattus norvegicus [15] = test: Biodistribution of the radiolabeled compound (2-5 uCi) in rat blood 15 mins after i.v. administration; type: ADME, organism-based; settings: in vivo, iv, 0.25 h; outline: as §1
Rattus norvegicus [16] = test: Biodistribution of the radiolabeled compound (2-5 uCi) in rat brain 65 mins after i.v. administration; type: ADME, organism-based; settings: in vivo, iv; outline: as §1
Rattus norvegicus [17] = test: Biodistribution of the radiolabeled compound (2-5 uCi) in rat skin 2 mins after i.v. administration; type: ADME, organism-based, Zone of skin; settings: in vivo, iv; outline: as §1
Rattus norvegicus [18] = test: Biodistribution of the radiolabeled compound (2-5 uCi) in rat heart 15 mins after i.v. administration; type: ADME, organism-based; settings: in vivo, iv, 0.25 h; outline: as §1
Rattus norvegicus [19] = test: Biodistribution of the radiolabeled compound (2-5 uCi) in rat spleen 2 mins after i.v. administration; type: ADME, organism-based; settings: in vivo, iv; outline: as §1
[20] = Partition coefficient in buffer containing 0.1 M NH4PF6; type: ADME; settings: octanol/water
Outline: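 The 99mTc complex was mixed with 3 g each of 1-octanol and 50 mM phosphate buffer pH 7.4 containing 0.1 M NH4PF6. Tubes were vortexed three times for 1 min at room temperature and centrifuged 5 min. Weighed samples of each layer were gamma-counted. PC = counts per gram in octanol / counts per gram in aqueous.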

Rattus norvegicus [21] = test: Biodistribution of the radiolabeled compound (2-5 uCi) in rat blood 65 mins after i.v. administration; type: ADME, organism-based; settings: in vivo, iv; outline: as §1
Rattus norvegicus [22] = test: Biodistribution of the radiolabeled compound (2-5 uCi) in rat kidney 65 mins after i.v. administration; type: ADME, organism-based; settings: in vivo, iv; outline: as §1
Rattus norvegicus [23] = test: Biodistribution of the radiolabeled compound (2-5 uCi) in rat muscle 15 mins after i.v. administration; type: ADME, organism-based, Muscle tissue; settings: in vivo, iv, 0.25 h; outline: as §1
Rattus norvegicus [24] = test: Biodistribution of the radiolabeled compound (2-5 uCi) in rat lung 2 mins after i.v. administration; type: ADME, organism-based; settings: in vivo, iv; outline: as §1
Rattus norvegicus [25] = test: Biodistribution of the radiolabeled compound (2-5 uCi) in rat blood 2 mins after i.v. administration; type: ADME, organism-based; settings: in vivo, iv; outline: as §1
Rattus norvegicus [26] = test: Biodistribution of the radiolabeled compound (2-5 uCi) in rat skin 15 mins after i.v. administration; type: ADME, organism-based, Zone of skin; settings: in vivo, iv, 0.25 h; outline: as §1
Rattus norvegicus [27] = test: Biodistribution of the radiolabeled compound (2-5 uCi) in rat brain 2 mins after i.v. administration; type: ADME, organism-based; settings: in vivo, iv; outline: as §1
Rattus norvegicus [28] = test: Biodistribution of the radiolabeled compound (2-5 uCi) in rat lung 65 mins after i.v. administration; type: ADME, organism-based; settings: in vivo, iv; outline: as §1
Rattus norvegicus [29] = test: Heart by blood ratio of the radiolabeled compound (2-5 uCi) in rat 65 mins after i.v. administration; settings: in vivo, iv
Rattus norvegicus [30] = test: Biodistribution of the radiolabeled compound (2-5 uCi) in rat kidney 2 mins after i.v. administration; type: ADME, organism-based; settings: in vivo, iv; outline: as §1
Rattus norvegicus [31] = test: Heart by blood ratio of the radiolabeled compound (2-5 uCi) in rat 2 mins after i.v. administration; settings: in vivo, iv
Rattus norvegicus [32] = test: Heart/blood ratio of the radiolabeled compound (2-5 uCi) in rat 15 mins after i.v. administration; settings: in vivo, iv, 0.25 h

Partition coefficient [1] | Biodistribution (Rattus norvegicus [2]) | Biodistribution (Rattus norvegicus [3]) | Biodistribution (Rattus norvegicus [4]) | Biodistribution (Rattus norvegicus [5]) | Biodistribution (Rattus norvegicus [6]) | Biodistribution (Rattus norvegicus [7]) | Biodistribution (Rattus norvegicus [8]) | Biodistribution (Rattus norvegicus [9]) | Biodistribution (Rattus norvegicus [10]) | Biodistribution (Rattus norvegicus [11]) | Biodistribution (Rattus norvegicus [12]) | Biodistribution (Rattus norvegicus [13]) | Biodistribution (Rattus norvegicus [14]) | Biodistribution (Rattus norvegicus [15]) | Biodistribution (Rattus norvegicus [16]) | Biodistribution (Rattus norvegicus [17]) | Biodistribution (Rattus norvegicus [18]) | Biodistribution (Rattus norvegicus [19]) | Partition coefficient [20] | Structure (SMILES) | also measured
1.19 | 0.37 dose/organ % | 0.22 dose/organ % | 15.23 dose/organ % | 0.01 dose/organ % | 0.26 dose/organ % | 9.08 dose/organ % | 25.92 dose/organ % | 15.9 dose/organ % | 27.48 dose/organ % | 6.8 dose/organ % | 0.28 dose/organ % | 0.42 dose/organ % | 8.66 dose/organ % | 1.14 dose/organ % | 0.007 dose/organ % | 7.45 dose/organ % | 0.38 dose/organ % | 0.41 dose/organ % | 11.5 | CC(C)(S)CN1CCCN(CC(C)(C)S)CC1 | Biodistribution (Rattus norvegicus [21]): 0.77 dose/organ %; Biodistribution (Rattus norvegicus [22]): 4.26 dose/organ %; Biodistribution (Rattus norvegicus [23]): 6.98 dose/organ %; Biodistribution (Rattus norvegicus [24]): 0.56 dose/organ %; Biodistribution (Rattus norvegicus [25]): 3.57 dose/organ %; Biodistribution (Rattus norvegicus [26]): 5.16 dose/organ %; Biodistribution (Rattus norvegicus [27]): 0.04 dose/organ %; Biodistribution (Rattus norvegicus [28]): 0.23 dose/organ %; heart/blood ratio (Rattus norvegicus [29]): 4.8; Biodistribution (Rattus norvegicus [30]): 19.37 dose/organ %; heart/blood ratio (Rattus norvegicus [31]): 1.18; heart/blood ratio (Rattus norvegicus [32]): 3.33
1.09 | 0.07 dose/organ % | 0.08 dose/organ % | 20.2 dose/organ % | 0.01 dose/organ % | 0.25 dose/organ % | 10.67 dose/organ % | 31.81 dose/organ % | 9.43 dose/organ % | 29.63 dose/organ % | 7.13 dose/organ % | 0.23 dose/organ % | 0.21 dose/organ % | 5.06 dose/organ % | 2 dose/organ % | 0.003 dose/organ % | 6.65 dose/organ % | 0.1 dose/organ % | 0.57 dose/organ % | 10.75 | CC(C)(S)CN1CCN(CC(C)(C)S)CC1 | Biodistribution (Rattus norvegicus [21]): 0.7 dose/organ %; Biodistribution (Rattus norvegicus [22]): 1.09 dose/organ %; Biodistribution (Rattus norvegicus [23]): 10.12 dose/organ %; Biodistribution (Rattus norvegicus [24]): 0.62 dose/organ %; Biodistribution (Rattus norvegicus [25]): 7.16 dose/organ %; Biodistribution (Rattus norvegicus [26]): 14.13 dose/organ %; Biodistribution (Rattus norvegicus [27]): 0.03 dose/organ %; Biodistribution (Rattus norvegicus [28]): 0.12 dose/organ %; heart/blood ratio (Rattus norvegicus [29]): 1; Biodistribution (Rattus norvegicus [30]): 15.71 dose/organ %; heart/blood ratio (Rattus norvegicus [31]): 0.29; heart/blood ratio (Rattus norvegicus [32]): 0.5
